IC50, EC50 and Activity data for 58 compounds are collected here from ChEMBL document CHEMBL1208664, “Structure-activity relationship studies of acridones as potential antipsoriatic agents. 1. Synthesis and antiproliferative activity of simple N-unsubstituted 10H-acridin-9-ones against human keratinocyte growth” (Eur J Med Chem, 2010).

Some results are limits rather than exact numbers.

The IC50 is the concentration at which inhibition is half-maximal. In general, EC50 refers to the concentration giving half of the maximal effect.

For assay [1], the system named is HaCaT. Description: Antiproliferative activity against human HaCaT cells after 48 hrs by phase contrast microscopy. It counts as functional, cell-based. The method, boiled down:
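HaCaT keratinocytes were treated for 48 h, then dispersed cells were counted under phase-contrast microscopy. Inhibition = (1 − test/control) × 100, with test mean N=3 against control N=6–8. Significance was by Student's t-test.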

Assay [2] concerns Radical scavenging activity. Description: Antioxidant activity assessed as DPPH free radical scavenging activity after 30 mins. It counts as functional. The conditions noted are these: in the assay text read “after 20 mins” for “after 30 mins”. The method, boiled down: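 Test compound in EtOH was mixed with an equal volume of DPPH in EtOH. The mix was shaken 30 s, held in the dark at RT for 20 min, shaken again 30 s, and the drop in absorbance at 520 nm was read. Scavenging % = (1 − test/control absorbance) × 100, with test N=3 and control N=8. EC50 came from nonlinear regression. NDGA and α-tocopherol were positive controls.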
A general note: DPPH is a stable violet radical that fades when it is reduced.

Assay [3] relates to HaCaT. The assay is described as follows: Antiproliferative activity against human HaCaT cells assessed as LDH release at 2 uM after 4 hrs by UV method. Background: LDH leaks from cells whose membrane has failed.

As for `COc1cccc2[nH]c3cc(O)cc(O)c3c(=O)c12`, 28.3 µM corresponded to half-maximal inhibition with HaCaT [1] (IC50).
With `COc1ccc(C(=O)O)c2[nH]c3ccccc3c(=O)c12`, the EC50 in assay [2] is above 60 µM. In the assay with HaCaT [1], the IC50 was above 50 µM.
Take `COc1ccc(C)c2[nH]c3ccccc3c(=O)c12`: the EC50 in assay [2] was above 60 µM. The same compound returned an IC50 with HaCaT [1] of 46.7 µM.
For `Cc1ccc(O)c2c(=O)c3ccccc3[nH]c12`, in that order: above 60 µM and 25.7 µM.
With `O=C(O)c1ccc(O)c2c(=O)c3ccccc3[nH]c12`, in assay [2], the EC50 was above 60 µM. For the same compound, the IC50 in the assay on HaCaT [1] was determined as 49.2 µM.
Turning to `COc1ccc(C#N)c2[nH]c3ccccc3c(=O)c12`, in assay [2], the EC50 is above 60 µM. Besides, in the assay on HaCaT [1], the IC50 was above 50 µM.
As to `Cc1c(C)c2c(c(C)c1O)CC[C@@](C)(CCC[C@H](C)CCC[C@H](C)CCCC(C)C)O2` [ALPHA-TOCOPHEROL], the IC50 in assay [2] was 8.2 µM.
Consider `O=c1c2ccccc2[nH]c2cc(OCCc3ccccc3)cc(O)c12`, for which, in the assay with HaCaT [1], the IC50 was 21 µM.
In the case of `O=c1c2ccc(O)cc2[nH]c2cccc(O)c12`, the EC50 in assay [2] was above 60 µM. The Activity with HaCaT [3] came out at 77.7 mU/ml. The compound further came in with an IC50 in the assay with HaCaT [1] of 4.5 µM.
With `COc1ccc(OC)c2c(=O)c3ccccc3[nH]c12`, in assay [2], the EC50 was above 60 µM. In the assay on HaCaT [1], this compound registered an IC50 above 50 µM.
For `O=c1c2ccccc2[nH]c2c([N+](=O)[O-])ccc(O)c12`, in assay [2], the concentration for a half-maximal effect (EC50) is above 60 µM. This compound yielded an IC50 in the assay with HaCaT [1] of 47.3 µM.
For the compound `O=c1c2cc(O)ccc2[nH]c2cccc(O)c12`, the EC50 in assay [2] was 3.9 µM. In the assay on HaCaT [1], the IC50 is 48.8 µM.
With `CC(Cc1ccc(O)c(O)c1)C(C)Cc1ccc(O)c(O)c1` (stereo not given) [NORDIHYDROGUAIARETIC ACID], in assay [2], the IC50 is 4.2 µM.
As to `O=c1c2ccccc2[nH]c2c(O)cccc12`, in assay [2], the EC50 stood at 6.8 µM. In the assay on HaCaT [1], this compound came in with a concentration for half-maximal inhibition (IC50) above 50 µM.
In turn, `COc1cc(OC)c2c(=O)c3ccccc3[nH]c2c1` showed an IC50 in the assay with HaCaT [1] above 50 µM.
Take `Cc1cccc2nc3cc(O)cc(O)c3c(O)c12`: in assay [2], the EC50 was above 60 µM. In addition, the Activity in the assay with HaCaT [3] is on record as 71.5 mU/ml. The compound further returned an IC50 with HaCaT [1] of 0.8 µM.
In the case of `CC(=O)c1ccc2[nH]c3ccccc3c(=O)c2c1O`, the EC50 in assay [2] is above 60 µM. The same compound showed an IC50 in the assay on HaCaT [1] of 17.1 µM.
As for `Cc1cc(O)cc2[nH]c3ccccc3c(=O)c12`, the IC50 in the assay on HaCaT [1] was 27.3 µM.
`N#Cc1ccc(O)c2c(=O)c3ccccc3[nH]c12`: the EC50 in assay [2] is above 60 µM. Moreover, the IC50 in the assay on HaCaT [1] is 27.9 µM.
Consider `O=c1c2ccccc2[nH]c2cc(OCc3ccccc3)cc(O)c12`, for which the IC50 in the assay with HaCaT [1] worked out at 47.8 µM.
The compound `COc1cc(O)c2c(O)c3cccc(OC)c3nc2c1` displayed an IC50 with HaCaT [1] of 34.3 µM.
Regarding `O=C(Oc1cccc2[nH]c3ccccc3c(=O)c12)c1ccccc1`, the EC50 in assay [2] was above 60 µM. This compound also registered an IC50 in the assay with HaCaT [1] of 12.4 µM.
In the assay on HaCaT [1], `COc1cccc2[nH]c3cccc(OC)c3c(=O)c12` registered an IC50 above 50 µM.
Take `O=c1c2ccccc2[nH]c2cccc(O)c12`: the EC50 in assay [2] was above 60 µM. Also, in the assay on HaCaT [1], the IC50 is above 50 µM.
The like results for `O=c1c2ccccc2[nH]c2cc(O)cc(O)c12` were, in that order, above 60 µM and 19.8 µM.
The like results for `O=c1c2ccccc2[nH]c2c(Cl)ccc(O)c12` were, in that order, above 60 µM and 26.3 µM.
`COc1ccc(C(N)=O)c2[nH]c3ccccc3c(=O)c12`: in assay [2], the EC50 is above 60 µM. Besides, in the assay with HaCaT [3], the Activity was found to be 66.5 mU/ml. Besides, the IC50 with HaCaT [1] is 8.8 µM.
For `O=c1c2cccc(O)c2[nH]c2cc(O)cc(O)c12`, in that order: 15 µM, 69.9 mU/ml and 8.4 µM.
As for `Cc1cccc2c(O)c3c(O)cc(O)cc3nc12`, the IC50 in the assay on HaCaT [1] was above 50 µM.
Same read-out and setting: the value for `Cc1cc(O)c2c(=O)c3ccccc3[nH]c2c1` was above 50 µM.
Still for that read-out and setting: to `COc1ccc2c(=O)c3c(OC)cccc3[nH]c2c1` belongs above 50 µM; to `O=c1c2ccccc2[nH]c2cc(O)ccc12`, above 50 µM.
Turning to `O=c1c2ccccc2[nH]c2c(O)ccc(O)c12`, in assay [2], the EC50 worked out at 8.8 µM. Moreover, the Activity in the assay on HaCaT [3] came to 61.2 mU/ml. In the assay on HaCaT [1], this compound returned an IC50 of 10 µM.
For `O=c1c2c(O)cccc2[nH]c2cc(O)cc(O)c12`, in that order: above 60 µM, 69.3 mU/ml and 2 µM.
For `COC(=O)c1ccc(OC)c2c(=O)c3ccccc3[nH]c12`, in that order: above 60 µM, 63.7 mU/ml and 10.8 µM.
In the assay on HaCaT [1], `COc1ccc2c(=O)c3ccccc3[nH]c2c1` returned an IC50 above 50 µM.
For the compound `COC(=O)c1ccc(O)c2c(=O)c3ccccc3[nH]c12`, the EC50 in assay [2] is above 60 µM. The Activity in the assay with HaCaT [3] was found to be 58.8 mU/ml. For the same compound, in the assay with HaCaT [1], the half-inhibitory concentration (IC50) worked out at 5.2 µM.
Consider `Cc1ccc2c(=O)c3c(O)cc(O)cc3[nH]c2c1`, for which the IC50 in the assay on HaCaT [1] is above 50 µM.
Regarding `COc1cccc2c(=O)c3ccccc3[nH]c12`, the EC50 in assay [2] is above 60 µM. The IC50 in the assay with HaCaT [1] is above 50 µM.
On to `O=C(c1ccccc1)c1ccc2[nH]c3ccccc3c(=O)c2c1O`, for which the EC50 in assay [2] is above 60 µM. The Activity in the assay with HaCaT [3] is 88.9 mU/ml. This compound gave an IC50 in the assay with HaCaT [1] of 1.6 µM.
For `O=c1c2ccccc2[nH]c2ccc(O)cc12`, the concentration giving a half-maximal response (EC50) in assay [2] was found to be 2.7 µM. Also, the IC50 in the assay on HaCaT [1] is above 50 µM.
For `COc1ccc([N+](=O)[O-])c2[nH]c3ccccc3c(=O)c12`, in that order: above 60 µM and above 50 µM.
Turning to `COc1ccc2[nH]c3ccccc3c(=O)c2c1`, the IC50 with HaCaT [1] was above 50 µM.
In the case of `O=c1c2c(O)cccc2[nH]c2cccc(O)c12`, the EC50 in assay [2] was above 60 µM. The IC50 with HaCaT [1] was determined as 39.5 µM.
With `COc1ccc(Cl)c2[nH]c3ccccc3c(=O)c12`, the EC50 in assay [2] was above 60 µM. The same compound yielded an IC50 in the assay on HaCaT [1] of 43.8 µM.
Compound `COc1cc(OC)c2c(=O)c3c(OC)cccc3[nH]c2c1` returned an IC50 in the assay on HaCaT [1] of 45.3 µM.
In the case of `O=C1c2c(O)cccc2Cc2cccc(O)c21` [ANTHRALIN], the EC50 in assay [2] worked out at 16.7 µM. For the same compound, the Activity in the assay on HaCaT [3] turned out to be 122.8 mU/ml.
Consider `COc1cccc2[nH]c3ccccc3c(=O)c12`, for which the EC50 in assay [2] was above 60 µM. Moreover, the concentration for half-maximal inhibition (IC50) in the assay with HaCaT [1] was above 50 µM.
In turn, `COc1cccc2c(O)c3c(O)cc(O)cc3nc12` displayed an IC50 with HaCaT [1] of 21.3 µM.
In the assay with HaCaT [1], `COc1ccc2[nH]c3cccc(OC)c3c(=O)c2c1` displayed an IC50 above 50 µM.
Consider `COc1ccc(O)c2c(=O)c3ccccc3[nH]c12`, for which, in assay [2], the EC50 is above 60 µM. Further, it took 17.5 µM to reach half-maximal inhibition in the assay on HaCaT [1] (IC50).
Take `NC(=O)c1ccc(O)c2c(=O)c3ccccc3[nH]c12`: the EC50 in assay [2] was above 60 µM. In addition, the Activity with HaCaT [3] was 68.1 mU/ml. The compound further yielded an IC50 with HaCaT [1] of 4.7 µM.
With `COc1ccc(O)c2c(=O)c3c(O)cccc3[nH]c12`, in assay [2], the EC50 was above 60 µM. For the same compound, the 50% inhibitory concentration (IC50) in the assay on HaCaT [1] was above 50 µM.
As to `CC(=O)Oc1cccc2[nH]c3ccccc3c(=O)c12`, in the assay on HaCaT [1], half-maximal inhibition (IC50) was put at 21.5 µM.
Still for that read-out and setting: the value for `COc1cc(O)c2c(=O)c3ccccc3[nH]c2c1` was 46.3 µM.
As for `COc1ccc(OC)c2c(=O)c3c(OC)cccc3[nH]c12`, the EC50 in assay [2] is above 60 µM. In the assay with HaCaT [1], the IC50 was above 50 µM.
For the compound `COc1ccc(N)c2[nH]c3ccccc3c(=O)c12`, in assay [2], the EC50 came to 7.7 µM. In the assay on HaCaT [1], this compound displayed an IC50 above 50 µM.
The like results for `Nc1ccc(O)c2c(=O)c3ccccc3[nH]c12` were, in that order, 7.6 µM and above 50 µM.
